# Source: ChEMBL document CHEMBL4513216, “Probing the Open Global Health Chemical Diversity Library for Multistage-Active Starting Points for Next-Generation Antimalarials” (ACS Infect Dis, 2020)
# Test: Toxicity liver stage against HepG2, at 10uM
# Type: cell-based
# Design: test concentration 10 uM, cell line HepG2-A16-CD81EGFP
# Conditions: human, HepG2-A16-CD81EGFP cells; read-out: INHIBITION
# Method in brief: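 Uninfected HepG2-A16-CD81EGFP cells, 3 × 10^3 per well, 1536-well, plated on prespotted compound at 10 μM final, parasite-free screening media added to match infected plates; puromycin 10 μM positive, DMSO 0.5% negative; run in parallel with 48 h PbLuc assay at 37 °C, 5% CO2; viability by CellTiter-Glo luminescence, normalized to controls.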
row,SMILES,cytotoxicity at 10 µM [%]
1,Cn1cncc1-c1nnc([C@H]2CCN(Cc3ccc(CO)o3)C2)o1,-4.09
2,CC1(C)[C@H](Cc2cc(CN3CCCCC3)on2)C[C@@H]1NS(C)(=O)=O,1.12
3,CC1CCN(C[C@H]2CN3CC[C@H]2C[C@@H]3CNC(=O)c2ccco2)CC1,-1.55
4,COC(=O)[C@@H]1CN(C(=O)Nc2ccccc2)CCN1C(C)=O,4.23
5,CCCOC(=O)c1ccc(-c2ccc(/C=C3\C(=O)NC(=N)N3C)o2)cc1,2.91
6,O=C(NCCCc1ccco1)c1cnc(N2CCOCC2)nc1,11
7,O=C1CC(c2cccnc2)c2c(c(C(=O)O)cn2-c2cccc(F)c2)N1 (stereo unspecified),-0.585
8,COc1ccc2c(c1)c(C(=O)Nc1cc(C)n(C)n1)cn2C(C)C,-1.33
9,COC(=O)CNC(=O)c1nc(Cl)sc1C(C)C,1.34
10,COc1ccccc1C(=O)Nc1nc2c(s1)CN(S(=O)(=O)C1CC1)CC2,-11.7
11,O=C(NCCOc1ccccc1)NCC(O)c1cccs1 (stereo unspecified),-7.83
12,CCOc1ccc(S(=O)(=O)N(CCOC)Cc2ccoc2)cc1F,8.31
13,O=C(C1CCOCC1)N1CCC2(CCNCC2)C1,3.41
14,Cn1nc(CN2CCCC2)c2c1CN(C(=O)c1ccc[nH]1)CC2,6.86
15,CN(Cc1cccnc1)C1CC2(CCN(C(=O)c3cscn3)CC2)C1,1.02
16,Cn1c(C(=O)NC2CCCC2)nc2c1CCN(Cc1ccccc1)C2,10.3
17,CC(=O)c1ccc(NC(=O)N[C@H](C(=O)O)C(C)C)cc1,-14.8
18,CC(C)(C)C(=O)N1CCC2(COCc3cnc(N4CCOCC4)nc32)C1 (stereo unspecified),-14.2
19,O=C(NCCC(O)c1ccccc1)c1ccco1 (stereo unspecified),-0.749
20,CC(=O)NC1Cc2ccc(S(=O)(=O)NCCNc3ccccn3)cc2C1 (stereo unspecified),0.126
21,Cc1cc(C(F)(F)F)n2nc(C3CCN(S(C)(=O)=O)CC3)cc2n1,0.065
22,CCN(CC)CCCNCc1cc2cc(C)cc(C)c2[nH]c1=O,7.63
23,CC(C)c1ccc(CN[C@@H]2COC[C@H]2c2ccc(F)cc2)cc1,-7.52

row,SMILES,cytotoxicity at 10 µM [%]
1,CN(C)c1ccc(CC2CCN(c3cnccn3)CC2)nn1,2.29
2,CC(C)OC(=O)[C@@H]1CCN(C(=O)c2ccccn2)[C@@H]1c1ccc(F)cc1,4.81
3,Cc1n[nH]c(C)c1CCC(=O)N[C@@H]1CCC[C@@H](Oc2ccccc2)[C@@H]1O,3.01
4,CCc1n[nH]c(C(=O)NCCn2ccc(C)n2)c1C,8.58
5,CS(=O)(=O)N1CCCC1c1cccc(Nc2nccs2)n1 (stereo unspecified),-33.4
6,Cc1ncc(CNC(=O)Cc2ccsc2)c(C2CCCN2C)n1 (stereo unspecified),-1.25
7,CN1CC(c2cc(O)nc(NCc3ccc(Cl)cc3)n2)CC1=O (stereo unspecified),-9.54
8,CCCC(NC(=O)c1cc(C2CC2)[nH]n1)c1nnc2ccccn12 (stereo unspecified),0.11
9,Cc1nnc2n1CCN(C(=O)c1ccc(Cn3cccc3)cc1)C2,-2.4
10,Oc1cccc(CNCc2ccc(-n3cncn3)nc2)c1,4.01
11,COc1ccc(-c2noc(C3=NN(C)C(=O)CC3)n2)cc1OC,-0.51
12,CCc1cccc(C)c1NC(=O)NCCCN(CC)S(C)(=O)=O,4.87
13,CS(=O)(=O)C1(CNCc2cccc(-n3cccn3)c2)CCOCC1,-141
14,Cn1cnc(S(=O)(=O)N2CCCc3cc(F)cc(F)c32)c1Cl,-0.767
15,CC(C)CN(C(=O)Nc1cccnc1)C1CC1,-11.3
16,Cc1cc(C(=O)NC(C)CC(=O)c2cccs2)n(C)n1 (stereo unspecified),-0.0944
17,O=C(NCc1nncn1C1CC1)c1ccccc1Oc1cccnc1,-4.97
18,CN(C)c1ccc(C(=O)Nc2ccn(CCc3ccncc3)n2)cn1,-12.7
19,O=C(Nc1ccc(-n2cncn2)nc1)N(CC1CCOC1)C1CC1 (stereo unspecified),-9.2
20,Cc1nnc2n1CCN(C(=O)c1cnc3c(cnn3CC(C)C)c1)C2,-8.72
21,CN(C)C(CNC(=O)NCCS(C)(=O)=O)c1ccco1 (stereo unspecified),4.41
22,COc1ccc(C(C)NC(=O)Nc2nnc(C)s2)c(OC)c1 (stereo unspecified),9.12
23,COC(=O)N1CCC(NC(=O)Cn2cc(C)c3ccccc32)CC1,-2.37

row,SMILES,cytotoxicity at 10 µM [%]
1,CC(C)CC(=O)Nc1c(-c2ccc(F)cc2)ncn1C,5.87
2,Cc1cc(C)c(C(=O)N2CCOC(c3cccs3)C2)c(=O)[nH]1 (stereo unspecified),-1.29
3,Cn1c(SCC(O)COCc2ccc(Cl)cc2)nnc1C1CC1 (stereo unspecified),14
4,Cc1ccc(N2CCCC(NC(=O)CCc3ccccn3)C2=O)cc1 (stereo unspecified),-2.16
5,CSCCC(C)NC(=O)N(C)Cc1cc(Cl)cn1C (stereo unspecified),3.04
6,CC(NC(=O)N1CCNC(=O)CC1)c1ccc(OC(F)F)cc1 (stereo unspecified),11.6
7,O=C(c1cnns1)N1CCN(Cc2ccc(F)cc2Cl)CC1,-127
8,O=C(NCCNc1cnccn1)NCC1CCS(=O)(=O)C1 (stereo unspecified),-1.68
9,Cc1ccc(F)c(C(=O)Nc2c(C(N)=O)n[nH]c2C)c1,-0.587
10,N#Cc1ccc(OC2CCN(CC(=O)NCC(F)(F)F)CC2)cc1,11.9
11,CN1CC(C(=O)NCc2ccc(Br)cc2F)CC1=O (stereo unspecified),9.01
12,Cc1ccn(-c2ccc(NCc3ccccc3F)nn2)n1,3.66
13,CCC1CCCCN1C(=O)c1ccc2[nH]nnc2c1 (stereo unspecified),-10.7
14,CCOC(C)c1nc(CN2CCC(CNC(C)=O)CC2)cs1 (stereo unspecified),-15
15,CN(C)S(=O)(=O)N1CCCC1CC(=O)c1cccs1 (stereo unspecified),-9.44
16,CC(C)OCCOCc1cccc(NC(=O)NCc2ccncc2)c1,-12
17,COc1c(C2CCCN2C(=O)c2ccc(Cl)o2)c(C)nn1C (stereo unspecified),-10.4
18,c1cnc(N2CCOCC3(CCN(c4cnccn4)CC3)C2)nc1,-103
19,COCC(=O)N1CCN(CC2CC2)c2ncccc2C1,-100
20,CCN(CC)CC(=O)NCc1cccnc1-n1cnc2ccccc21,1.77
21,Cc1cc(N(C)Cc2ncc[nH]2)nc(-c2cccnc2)n1,4.37
22,CSCC(=O)NC1CC(=O)N(CCc2ccccc2)C1 (stereo unspecified),-2.1
23,Cc1cc(-c2ccc(C(C)N3CCCCC3)cc2)cnc1N (stereo unspecified),-3.44

row,SMILES,cytotoxicity at 10 µM [%]
1,COc1cccc(F)c1-c1nc2c([nH]1)c(C1CC1)nn2C,0.271
2,COc1ccc(OCc2cc(C(=O)N3CCSCC3)n[nH]2)c(Cl)c1,-7.51
3,Cc1ccnc(NCCNC(=O)C2CC3(CCNCC3)CN2C)c1 (stereo unspecified),2.69
4,C[C@@H]1CN(CCOc2ccc(Cl)cc2)CC[C@@]1(O)C1CCOCC1,19.4
5,COC(=O)NCC(=O)N1CCC(Oc2cccc(C)c2)CC1,-0.555
6,CC(Oc1ccc(F)cc1F)C(=O)N1CCC2(CC1)CC(=O)N(C)C2 (stereo unspecified),1.63
7,CC(=O)N[C@@H]1CN(Cc2nccn2C)C[C@H]1c1ccc(C)cc1,14.1
8,Cc1ccc(-c2nc(CN3CCOCS3(=O)=O)c(C)o2)cc1,-0.724
9,COc1cccn(CC(=O)N2CCCC3(CCCCC3)C2)c1=O,-1.29
10,CN(C)CC(C)(C)Cn1cnc(-c2ccccc2)c1-c1ccncc1,4.19
11,O=C(C1CCC1)N1CCN(Cc2ccsc2)[C@H]2CS(=O)(=O)C[C@H]21,-12
12,CCC1CN(C(=O)c2ccc(Cl)cc2O)CCN1C(C)C (stereo unspecified),-15.5
13,Cc1ncsc1-c1nnc(C2CCN(CC3CCCCC3)CC2)o1,1.59
14,Cc1c[nH]nc1C1CCCCN1C(=O)Cn1cc(Cl)cn1 (stereo unspecified),4.11
15,Cc1ccn(CCC(=O)N2CCOC(c3nc(-c4cccs4)no3)C2)n1 (stereo unspecified),7.03
16,CCOCC(O)CN1CCN(C(=O)c2cc(Cl)ccc2F)CC1 (stereo unspecified),-6.54
17,NC(=O)c1cnn2c1NCC(CNCCOc1ccccc1)C2 (stereo unspecified),-11.4
18,Cc1csc(C2CCCN(C(=O)Cn3ccccc3=O)C2)n1 (stereo unspecified),-5.68
19,CC(C)Oc1ncccc1CNC(=O)Nc1ccccn1,-9.41
20,c1ccc(-n2cc(CN3CCCC3Cn3cccn3)nn2)cc1 (stereo unspecified),0.207
21,Cc1ccc(OCC(=O)NC2CCN(S(C)(=O)=O)CC2)cc1,-0.0552
22,Cc1ccc(CNC(=O)NC(C)Cn2cccn2)cn1 (stereo unspecified),-11.2
23,COC1CCN(Cc2csc(C(C)C)n2)CC1,3.32

row,SMILES,cytotoxicity at 10 µM [%]
1,Cc1cc(NC(=O)C(C)N2CCN(c3nc(C)cs3)CC2)on1 (stereo unspecified),-0.71
2,CN(Cc1cc(-c2ccccc2)no1)CC1CCCN1c1cccnn1 (stereo unspecified),-9.09
3,CN(Cc1cccnc1)CC1CCCN1c1cccnn1 (stereo unspecified),0.192
4,FC(F)(F)c1nc(C2CCCNC2)no1 (stereo unspecified),5.25
5,NCCc1cn(Cc2ccccn2)c2ccccc12,3.71
6,Cc1ccc([C@]2(O)CC[C@H]3CN(Cc4ccccc4F)C[C@H]32)nc1,-12.8
7,CCN1CCn2c(C)cnc2C12CCN(C(=O)N(C)C)CC2,4.91
8,CN1CC[C@@H]2[C@@H](CO[C@H]2CNC(=O)c2nccn2C)C1,-113
9,COc1ccc(CN2C[C@H]3CN(c4cncnc4)C(=O)[C@H]3C2)cc1,4.74
10,c1ccc(CN2CCCn3nnc(CNc4ncccn4)c3C2)nc1,-3.29
11,O=C(NC1CCCC1)c1ccc(C2CCCNC2)nc1 (stereo unspecified),-13.7
12,O=C(C[C@@H]1COC[C@H]2CN(Cc3ccc(F)cc3)C[C@@H]12)N1CCOCC1,7.75
13,CCN1CCn2cc(CNC(=O)c3cnn(C)c3)nc2C1,8.88
14,Fc1cccnc1OC[C@@]12CCO[C@@H]1CCN(CC1CCOCC1)C2,-14.6
15,Cc1nc(Cn2c3c(ccc2=O)CCN(CC2CCC2)CC3)cs1,5.1
16,c1cncc(C2COC3(CCN(CC4CC4)CC3)C2)c1 (stereo unspecified),-14.9
17,CNC(=O)N1CC[C@H]2N(C)CC[C@@]2(C(=O)N2CCOCC2)CC1,-2.72
18,CCn1cc2c(n1)CN(S(=O)(=O)c1cn(C)cn1)CC2COC (stereo unspecified),5.41
19,O=S(=O)(Cc1ccccc1)N1CCCn2cnc(CN3CCCC3)c2C1,3.3
